Data as given in ChEMBL document CHEMBL2177092, “Phosphoramidate ProTides of the anticancer agent FUDR successfully deliver the preformed bioactive monophosphate in cells and confer advantage over the parent nucleoside” (J Med Chem, 2011).

Key:
HeLa [1] = assay: Cytostatic activity against thymidine-kinase deficient human HeLa cells […]; assay type: functional, cell-based
L1210 [2] = assay: Ratio of IC50 for Mycoplasma hyorhinis-infected mouse L1210 cells to IC50 for mouse L1210/0 cells after 48 hrs by cell counting; assay type: functional
Method in brief: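 Murine L1210/0 cells were compared with L1210/TK cells, selected for resistance to 5-bromo-2'-dUrd, and with L1210.Hyor cells, chronically infected with Mycoplasma hyorhinis. Cells were grown in DMEM with 10% FBS, 10 mM Hepes and 1 mM pyruvate at 37 °C and 5% CO2, then seeded at 60 000 cells/well with compound. They were Coulter-counted after 48 h. […] Mean of 2–4 experiments.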

CCRF-CEM [3] = assay: Cytostatic activity against human CEM/0 cells after 72 hrs by cell counting; assay type: functional, cell-based
Method in brief: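 Suspension leukemia cells in DMEM with 10% FBS, 10 mM Hepes and 1 mM sodium pyruvate at 37 °C under 5% CO2. Seeded at 60 000 cells/well with graded compound levels. Grown 48 h (L1210) or 72 h (CEM), then counted by Coulter counter. […] Mean ± SD of two to four independent experiments.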

CCRF-CEM [4] = assay: Cytostatic activity against thymidine-kinase deficient human CEM cells after 72 hrs by cell counting; assay type: functional, cell-based
Method in brief: (§1)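 Suspension leukemia cells in DMEM with 10% FBS, 10 mM Hepes and 1 mM sodium pyruvate at 37 °C under 5% CO2. Seeded at 60 000 cells/well with graded compound levels. Grown 48 h (L1210) or 72 h (CEM), then counted by Coulter counter. Mean ± SD of two to four independent experiments.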

HeLa [5] = assay: Cytostatic activity against human HeLa cells […] by cell counting; assay type: functional, cell-based
L1210 [6] = assay: Cytostatic activity against Mycoplasma hyorhinis-infected mouse L1210 cells after 48 hrs by cell counting; assay type: functional, cell-based; details: L1210, 48 h; method in brief: as §1
[7] = Cytostatic activity against mouse L1210/0 cells after 48 hrs by cell counting; assay type: functional, cell-based; details: L1210/0, 48 h; method in brief: as §1
L1210 [8] = assay: Cytostatic activity against thymidine-kinase deficient mouse L1210 cells after 48 hrs by cell counting; assay type: functional, cell-based; details: L1210, 48 h; method in brief: as §1

Structure (SMILES)	IC50 (HeLa [1]) [nM]	Ratio IC50 (L1210 [2])	IC50 (CCRF-CEM [3]) [nM]	IC50 (CCRF-CEM [4]) [nM]	IC50 (HeLa [5]) [nM]	IC50 (L1210 [6]) [nM]	IC50 [7] [nM]	IC50 (L1210 [8]) [nM]
CSCC[C@H](NP(=O)(OC[C@H]1O[C@@H](n2cc(F)c(=O)[nH]c2=O)C[C@@H]1O)Oc1cccc2ccccc12)C(=O)OCc1ccccc1 (mixture of isomers)	8300	3.7	190	11000	87	200	54	1900
CCCCCOC(=O)[C@H](CC(C)C)NP(=O)(OC[C@H]1O[C@@H](n2cc(F)c(=O)[nH]c2=O)C[C@@H]1O)Oc1cccc2ccccc12 (mixture of isomers)	7500	1.13	71	15000	39	35	31	1200
CC(C)C[C@H](NP(=O)(OC[C@H]1O[C@@H](n2cc(F)c(=O)[nH]c2=O)C[C@@H]1O)Oc1ccccc1)C(=O)OCc1ccccc1 (mixture of isomers)	5600	3.2	240	16000	67	170	54	2000
CC(C)C[C@H](NP(=O)(OC[C@H]1O[C@@H](n2cc(F)c(=O)[nH]c2=O)C[C@@H]1O)Oc1cccc2ccccc12)C(=O)OCc1ccccc1 (mixture of isomers)	9400	1.7	130	30000	80	48	29	1500
O=C(OCc1ccccc1)[C@@H]1CCCN1P(=O)(OC[C@H]1O[C@@H](n2cc(F)c(=O)[nH]c2=O)C[C@@H]1O)Oc1ccccc1 (mixture of isomers)	20000	51	980	28000	1100	18000	350	31000
CCCCOC(=O)[C@H](C)NP(=O)(OC[C@H]1O[C@@H](n2cc(F)c(=O)[nH]c2=O)C[C@@H]1O)Oc1cccc2ccccc12 (mixture of isomers)	2700	2.2	64	840	120	21	9.5	110
CCOC(=O)[C@@H](NP(=O)(OC[C@H]1O[C@@H](n2cc(F)c(=O)[nH]c2=O)C[C@@H]1O)Oc1ccccc1)C(C)C (mixture of isomers)	27000	22	1000	> 250000	1200	4400	200	42000
C[C@H](NP(=O)(OC[C@H]1O[C@@H](n2cc(F)c(=O)[nH]c2=O)C[C@@H]1O)Oc1cccc2ccccc12)C(=O)OCC1CC1 (mixture of isomers)	1400	2.2	59	1100	68	31	14	120
CC(C)[C@H](NP(=O)(OC[C@H]1O[C@@H](n2cc(F)c(=O)[nH]c2=O)C[C@@H]1O)Oc1cccc2ccccc12)C(=O)OC1CCCCC1 (mixture of isomers)	27000	1.08	800	46000	670	1290	1200	35000
C[C@H](NP(=O)(OC[C@H]1O[C@@H](n2cc(F)c(=O)[nH]c2=O)C[C@@H]1O)Oc1cccc2ccccc12)C(=O)OC1CCCCC1 (mixture of isomers)	–	1.4	57	1000	90	49	36	150
O=C(OCc1ccccc1)[C@H](Cc1ccccc1)NP(=O)(OC[C@H]1O[C@@H](n2cc(F)c(=O)[nH]c2=O)C[C@@H]1O)Oc1ccccc1 (mixture of isomers)	12000	35	250	11000	14	560	16	39000
CCCCCOC(=O)[C@H](CCSC)NP(=O)(OC[C@H]1O[C@@H](n2cc(F)c(=O)[nH]c2=O)C[C@@H]1O)Oc1ccccc1 (mixture of isomers)	7100	3.2	350	13000	150	410	130	2200
C[C@H](NP(=O)(OC[C@H]1O[C@@H](n2cc(F)c(=O)[nH]c2=O)C[C@@H]1O)Oc1cccc2ccccc12)C(=O)OC1Cc2ccccc2C1 (mixture of isomers)	7100	1.08	79	1000	100	42	39	40000
C[C@H](NP(=O)(OC[C@H]1O[C@@H](n2cc(F)c(=O)[nH]c2=O)C[C@@H]1O)Oc1cccc2ccccc12)C(=O)OC1CCC1 (mixture of isomers)	1500	2.2	73	1500	69	24	11	88
CSCC[C@H](NP(=O)(OC[C@H]1O[C@@H](n2cc(F)c(=O)[nH]c2=O)C[C@@H]1O)Oc1ccccc1)C(=O)OCc1ccccc1 (mixture of isomers)	11000	13	280	25000	150	760	58	4100
CC(C)OC(=O)[C@H](C)NP(=O)(OC[C@H]1O[C@@H](n2cc(F)c(=O)[nH]c2=O)C[C@@H]1O)Oc1ccccc1 (mixture of isomers)	25000	14	1000	30000	710	700	50	1100
CCCCCOC(=O)[C@H](Cc1ccccc1)NP(=O)(OC[C@H]1O[C@@H](n2cc(F)c(=O)[nH]c2=O)C[C@@H]1O)Oc1cccc2ccccc12 (mixture of isomers)	6600	4.67	100	8300	40	140	30	2900
CC[C@H](C)[C@H](NP(=O)(OC[C@H]1O[C@@H](n2cc(F)c(=O)[nH]c2=O)C[C@@H]1O)Oc1ccccc1)C(=O)OCc1ccccc1 (mixture of isomers)	25000	2.2	1000	30000	710	2200	980	1100
CCCCCCOC(=O)[C@H](C)NP(=O)(OC[C@H]1O[C@@H](n2cc(F)c(=O)[nH]c2=O)C[C@@H]1O)Oc1cccc2ccccc12 (mixture of isomers)	1800	0.69	80	650	39	2.2	3.2	76
